Screening results (PubChem BioAssay)
SR-BI uptake up = activators of SR-BI mediated DiI-HDL uptake, primary screen, ldlA[mSR-BI] CHO cells, DiI fluorescence; 0.096% of 320,000 active; 3 h; 100 = double the neutral-control signal; activation, % at 12.5 µM;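 active means mean replicate activation of at least 60% and every replicate at or above 60%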
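material = CHO ldlA[mSR-BI] cells | medium = Ham's F12 with 0.5% BSA, HEPES 25 mM, pH 7.4 | reagent = fluorescent DiI-HDL, 10 µg/mL final | compound dosing = single-point compound dose | incubation = 3 h, 37 °C | measured by = bottom-read fluorescence, 550/595 nm | measure = HDL uptake via cellular fluorescence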
SR-BI DiI inh = inhibitors of SR-BI mediated HDL lipid uptake, primary screen, ldlA[mSR-BI] cells, fluorescence, single point | Scavenger receptor class B member 1 (Mus musculus), Q61009 | ldlA[mSR-BI] CHO cells, DiI-HDL uptake fluorescence, 3 h | inhibition, % at 12.5 µM | 0.96% of 320,000 active | AID 488896, 2010;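 active means mean replicate inhibition of at least 70% and a set share of replicates each scoring 70 or more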
PKA-R1A activ = activators of PKA-R1A holoenzyme, primary screen, biochemical, fluorescence polarization, Cy5-IP20, bovine R1A, mouse PKAc | cAMP-dependent protein kinase type I-alpha regulatory subunit (Bos taurus) + … | PKA-R1A dissociation; scaled: DMSO 0%, 113 µM cGMP 100% | activation, % at 11.4 µM | 0.083% of 340,000 active;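 active means percent activation above the mean of all tested compounds plus 3 SD, cut at about 19% in these data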;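 further: higher means more PKAc released from R1A so a rise in polarization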
PKA-R2B act = activators of PKA-R2B holoenzyme, primary screen, biochemical, fluorescence polarization, Cy5-IP20, human; cAMP-dependent protein kinase catalytic subunit beta (Homo sapiens) + cAMP-dependent …; PKA-R2B holoenzyme dissociation; R2B truncated from residue 108, S112A mutant; 0% DMSO only, 100% 113 µM cGMP; activation, % at 11.4 µM; 0.079% of 340,000 active;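 active means activation above a cutoff set at the mean over all compounds plus 3 SD, cut at about 18% in these data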;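 further: higher means more holoenzyme dissociation and a rise in polarization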
Target sequence (P31323 whole entry, looked up, other chains not shown, the tested form may be a part): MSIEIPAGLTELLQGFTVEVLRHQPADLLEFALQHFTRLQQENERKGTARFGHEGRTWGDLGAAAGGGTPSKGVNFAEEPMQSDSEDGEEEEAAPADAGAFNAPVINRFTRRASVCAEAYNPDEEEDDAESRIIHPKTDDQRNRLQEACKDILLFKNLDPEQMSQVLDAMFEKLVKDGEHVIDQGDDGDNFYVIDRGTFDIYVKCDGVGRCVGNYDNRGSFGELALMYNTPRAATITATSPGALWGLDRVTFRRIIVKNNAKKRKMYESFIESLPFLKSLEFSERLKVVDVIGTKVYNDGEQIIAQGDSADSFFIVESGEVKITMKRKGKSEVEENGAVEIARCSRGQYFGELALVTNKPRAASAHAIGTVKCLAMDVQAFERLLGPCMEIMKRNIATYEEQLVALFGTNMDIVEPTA
Vif imaging = HIV Vif self-association inhibitors, primary screen, imaging, HEK293T, single point; HEK293T cells, Vif self-association by quenched fluorescence, 24 h; inhibition, % at 7.49 µM; 0.35% of 340,000 active; AID 602346, 2012; in the data active means inhibition above about 50%, passing the limit was not always enough
Of the large screens only hits and unclear results are named; the others gave an inactive call. An excerpt weighted towards active compounds, which were near 1.4% of everything screened.

COc1ccccc1N1CCN(c2nc3ccccc3nc2C(C#N)C(=O)OC(C)C)CC1 (centres undefined)	none
Cc1cc(C(=O)N/N=C/c2cc(Br)cc(Br)c2OC(=O)c2cccc(F)c2)n[nH]1	SR-BI DiI inh 122
Cc1ccc(-c2onc3ccc(C(=O)/C=C/N(C)C)cc23)cc1	none (no result: Vif imaging)
O=C(CCC1CCCN(C(=O)c2cc(F)ccc2F)C1)N1CCN(c2ccccn2)CC1 (centres undefined)	none (no result: SR-BI uptake up, SR-BI DiI inh)
Cc1ccc(NC(=O)c2ccc(C)cc2)cc1	none
O=C(Nc1cccc([N+](=O)[O-])c1)c1cc2ccccc2cc1O	SR-BI DiI inh 129
COc1ccc(C(C(=O)NCC2CCCO2)N(C(=O)Cn2nnc3ccccc32)c2ccccc2C(C)=O)cc1OC (centres undefined)	none (no result: SR-BI uptake up, SR-BI DiI inh)
C(=N\c1c(-c2ccccc2)nc2n1CCS2)/c1ccccc1	none
CC(CC(=O)Nc1ccc2c(c1)c(=O)n(C)n2-c1ccccc1F)c1ccccc1 (centres undefined)	none (no result: SR-BI uptake up, SR-BI DiI inh, PKA-R1A activ, PKA-R2B act)
CCOCCCn1c(SCC(=O)Nc2ccccc2OC)nc2ccccc2c1=O	none
CN1CCN(S(=O)(=O)c2cccc(C(=O)N(Cc3ccccc3)c3ccccc3)c2)CC1	none
CS(=O)(=O)c1cccc(C(=O)Nc2cccc(S(=O)(=O)N3CCCC3)c2)c1	SR-BI DiI inh 83
CN(C)S(=O)(=O)c1cccc(NC(=O)c2cccc(S(=O)(=O)N3CCCCCC3)c2)c1	SR-BI DiI inh 77
CCOc1ccc(N(C(=O)c2ccc3c(c2)OCO3)C2C=CS(=O)(=O)C2)cc1 (centres undefined)	none
CCc1cccc(C)c1NC(=O)COC(=O)c1cc([N+](=O)[O-])ccc1N1CCOCC1	SR-BI DiI inh 72
Cc1ccc(C)c(NC(=O)CN(C)C(=O)c2cccc(S(=O)(=O)N3CCN(Cc4ccccc4)CC3)c2)c1	none
COc1cc([N+](=O)[O-])cc(/C=N\NC(=O)C2COc3ccccc3O2)c1O (centres undefined)	none (no result: SR-BI uptake up, SR-BI DiI inh)
CCN1CCN(c2cc(C)c3cc(NC(=O)c4ccc(Br)o4)ccc3n2)CC1	none
Cc1cc(NC(=O)CSc2nc3ccccc3c(=O)n2CCCC(=O)NCc2ccco2)n[nH]1	Vif imaging 51
COc1ccc(Br)cc1C(=O)Nc1ccc(N2CCCC2)cc1	SR-BI DiI inh 78, Vif imaging 143
COn1c(=O)c(-c2ccccc2)[n+]([O-])c2ccccc21	Vif imaging 51
Cc1ccsc1C(=O)N1CCC1(C)C(=O)NS(=O)(=O)c1ccc(Br)cc1 (centres undefined)	none (no result: SR-BI uptake up, SR-BI DiI inh, PKA-R1A activ, PKA-R2B act)
COc1cccc(NC(=O)C(=O)c2cn(CC(=O)N3CCCC3)c3ccccc23)c1	SR-BI DiI inh 75
C=C(C)C(=O)OCC(O)COc1ccc(C(C)(C)c2ccc(OCC(O)COC(=O)C(=C)C)cc2)cc1 (centres undefined)	none
Cc1ccc(-c2nn3c(C)nnc3s2)cc1NC(=O)c1ccc(-c2ccc(Cl)cc2Cl)o1	SR-BI DiI inh 79
Cc1ncc(N=Nc2ccccc2Cl)c(-c2ccccc2)n1	none
N#Cc1ccc(CSc2nnc(-c3cccs3)n2-c2ccccc2)cc1	Vif imaging 55
Cc1ccc(-c2cc(-c3ccc(C)cc3O)[nH]n2)cc1	SR-BI DiI inh 100
COc1cc(C(=O)Nc2ccc(NC(C)=O)cc2)ccc1OCc1ccccc1	SR-BI DiI inh 78
Oc1csc(Cc2nc(-c3ccc(-c4ccccc4)cc3)cs2)n1	none
O=C(N/C(=C/c1cccc(Br)c1)C(=O)N1CCOCC1)c1ccco1	none (no result: SR-BI uptake up, SR-BI DiI inh)
COCCCn1c(=O)/c(=C\c2ccc(OC(F)F)c(OC)c2)s/c1=C(/C#N)C(N)=O	none (no result: SR-BI uptake up, SR-BI DiI inh)
Cc1ccc(C(=O)Nc2ccc(Br)c(C(F)(F)F)c2)cc1	SR-BI DiI inh 72
O=C(NC(=S)Nc1cccc2[nH]ncc12)c1ccccc1	none
CCN(CC)c1cc(C)c2cc(NC(=O)c3ccc(Br)o3)ccc2n1	SR-BI DiI inh 73
Fc1ccc(NC(=S)N2CCN(c3ccccn3)CC2)cc1Cl	none
CCCc1cnc(Nc2nc(C(N)Cc3ccc(OC)cc3)cs2)nc1 (centres undefined)	none (no result: SR-BI uptake up, SR-BI DiI inh, PKA-R1A activ, PKA-R2B act)
COc1ccc(CCN=Cc2c(C)[nH]n(-c3ccc([N+](=O)[O-])cc3)c2=O)cc1OC	none (no result: Vif imaging)
CCOc1ccccc1C(=O)NCC(=O)OCCOc1cccc(Cl)c1	none
O=C(N/N=C/c1ccc([N+](=O)[O-])o1)c1cc(-c2cccc(Br)c2)nc2ccccc12	SR-BI DiI inh 105
O=C(OCc1ccccc1)C1CCCN1C(=O)c1ccccc1[N+](=O)[O-] (centres undefined)	Vif imaging 56
Cc1ccc(CN2CCC2(C)C(=O)NC2CCc3ccccc32)cc1 (centres undefined)	none (no result: SR-BI uptake up, SR-BI DiI inh, PKA-R1A activ, PKA-R2B act)
CN(C)c1nc(C=C(C#N)C#N)c(Cl)n1-c1ccc(F)cc1	Vif imaging 105
Cc1cc(C)cc(N=c2c([N+](=O)[O-])nn(-c3ccc(Cl)cc3)n2O)c1	SR-BI DiI inh 80
COC(=O)c1cccc(NC(=O)Cc2nc(-c3ccccc3)sc2-c2ccc(C)cc2)c1	SR-BI DiI inh 71
Cc1ccccc1C(=O)Nc1ccc(C(=O)N/N=C/c2ccc(F)cc2)cc1	SR-BI DiI inh 84
COc1cc(/C=C\C(=O)NCc2ccc3[nH]c(C)cc3c2)cc(OC)c1OC	SR-BI DiI inh 76 (no result: Vif imaging)
Cc1ccc(NC(=O)c2ccc(Cl)c(S(=O)(=O)NCc3ccco3)c2)c(O)c1	SR-BI DiI inh 90
COc1ccc(C(=O)N2CCN(c3ccc(NC(=O)c4ccco4)cc3)CC2)cc1	none
O=C(N/N=C/c1ccccc1)c1ccc(NC(=O)c2ccc(F)cc2)cc1	none (no result: SR-BI uptake up, SR-BI DiI inh)
COc1ccc(Nc2nc(-c3cccs3)nc3ccccc23)cc1	SR-BI DiI inh 75
Cc1cccc(NC(=O)/C(C#N)=C/c2cn(CC(=O)NCc3ccco3)c3ccccc23)c1C	Vif imaging 72
Cc1cccc2cc3c(N)c(C#N)sc3nc12	none
O=C(Nc1ccccc1)c1sc2cc(C(F)(F)F)cnc2c1-c1cccs1	SR-BI DiI inh 71
COc1cc(O)c(C(CC(=O)N2CCCC2)c2ccc(N(C)C)cc2)c(OC)c1 (centres undefined)	Vif imaging 74
